Test results from ChEMBL document CHEMBL1122018, “Synthesis and orexigenic activity of some 1-methyl-4-piperidylidene-Substituted pyrrolo[2,1-g][3] benzazepine and dibenzocycloheptene derivatives” (1982).

Legend:
Type in all cases: functional
Felis catus [1] = experiment: Average food consumed at the dose of 0.063 mg/kg (po) using 10 cats per dose level at 60 min (control day/ test day); 18/98
Felis catus [2] = experiment: Average food consumed at the dose of 0.25 mg/kg (po) using 10 cats per dose level at 180 min (control day/ test day); 25/236
Felis catus [3] = experiment: Average food consumed at the dose of 0.25 mg/kg (po) using 10 cats per dose level at 180 min (control day/ test day); 30/169
Felis catus [4] = experiment: Average food consumed at the dose of 0.25 mg/kg (po) using 10 cats per dose level at 180 min (control day/ test day); 41/138
Felis catus [5] = experiment: Average food consumed at the dose of 0.063 mg/kg (po) using 10 cats per dose level at 30 min (control day/ test day); 17/57
Felis catus [6] = experiment: Average food consumed at the dose of 0.50 mg/kg (po) using 10 cats per dose level at 30 min (control day/ test day); 13/68; conditions: dose 0.5 mg/kg
Summary of the method: (§1)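 Cats given test compound suspended in 1% methylcellulose, or 1% methylcellulose placebo, by gavage 30 min before a preweighed test meal. Food was offered in surplus for 3 h, and intake was found by reweighing at 30, 60 and 180 min. Ten cats per dose, each dosed no more than once weekly. Test-day intake was compared with the preceding control day by two-tailed paired t test (p < 0.05); values are mean ± SD.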

Felis catus [7] = experiment: Average food consumed at the dose of 0.50 mg/kg (po) using 10 cats per dose level at 30 min (control day/ test day); 30/147; conditions: dose 0.5 mg/kg; summary of the method: as §1
Felis catus [8] = experiment: Average food consumed at the dose of 0.50 mg/kg (po) using 10 cats per dose level at 30 min (control day/ test day); 35/108; conditions: dose 0.5 mg/kg; summary of the method: as §1
Felis catus [9] = experiment: Average food consumed at the dose of 0.50 mg/kg (po) using 10 cats per dose level at 60 min (control day/ test day); 19/96; conditions: dose 0.5 mg/kg; summary of the method: as §1
Felis catus [10] = experiment: Average food consumed at the dose of 0.50 mg/kg (po) using 10 cats per dose level at 60 min (control day/ test day); 33/124; conditions: dose 0.5 mg/kg; summary of the method: as §1
Felis catus [11] = experiment: Average food consumed at the dose of 0.50 mg/kg (po) using 10 cats per dose level at 60 min (control day/ test day); 34/203; conditions: dose 0.5 mg/kg; summary of the method: as §1
Felis catus [12] = experiment: Average food consumed at the dose of 0.031 mg/kg (po) using 10 cats per dose level at 180 min (control day/ test day); 27/159
Felis catus [13] = experiment: Average food consumed at the dose of 0.031 mg/kg (po) using 10 cats per dose level at 30 min (control day/ test day); 20/55
Felis catus [14] = experiment: Average food consumed at the dose of 0.031 mg/kg (po) using 10 cats per dose level at 60 min (control day/ test day); 17/79
Felis catus [15] = experiment: Average food consumed at the dose of 0.063 mg/kg (po) using 10 cats per dose level at 180 min (control day/ test day); 17/166
Felis catus [16] = experiment: Average food consumed at the dose of 0.50 mg/kg (po) using 10 cats per dose level at 180 min (control day/ test day); 34/273; conditions: dose 0.5 mg/kg; summary of the method: as §1
Felis catus [17] = experiment: Average food consumed at the dose of 0.50 mg/kg (po) using 10 cats per dose level at 180 min (control day/ test day); 36/188; conditions: dose 0.5 mg/kg; summary of the method: as §1
Felis catus [18] = experiment: Average food consumed at the dose of 0.25 mg/kg (po) using 10 cats per dose level at 30 min (control day/ test day); 24/129
Felis catus [19] = experiment: Average food consumed at the dose of 0.25 mg/kg (po) using 10 cats per dose level at 30 min (control day/ test day); 32/66; summary of the method: as §1
Felis catus [20] = experiment: Average food consumed at the dose of 0.50 mg/kg (po) using 10 cats per dose level at 180 min (control day/ test day); 16/141; conditions: dose 0.5 mg/kg; summary of the method: as §1
Felis catus [21] = experiment: Average food consumed at the dose of 0.25 mg/kg (po) using 10 cats per dose level at 60 min (control day/ test day); 25/109; summary of the method: as §1
Felis catus [22] = experiment: Average food consumed at the dose of 0.25 mg/kg (po) using 10 cats per dose level at 60 min (control day/ test day); 31/179; summary of the method: as §1
Felis catus [23] = experiment: Average food consumed at the dose of 0.25 mg/kg (po) using 10 cats per dose level at 60 min (control day/ test day); 31/66; summary of the method: as §1
Felis catus [24] = experiment: Average food consumed at the dose of 0.25 mg/kg (po) using 10 cats per dose level at 30 min (control day/ test day); 17/76

## CN1CCC(=C2c3ccccc3C=Cc3ccc(C(=O)O)cc32)CC1
Felis catus [1]
  Average consumed: 94 g
Felis catus [2]
  Average consumed: 191 g
Felis catus [3]
  Average consumed: 133 g
Felis catus [4]
  Average consumed: 137 g
Felis catus [5]
  Average consumed: 68 g
Felis catus [6]
  Average consumed: 71 g
Felis catus [7]
  Average consumed: 116 g
Felis catus [8]
  Average consumed: 72 g
Felis catus [9]
  Average consumed: 94 g
Felis catus [10]
  Average consumed: 102 g
Felis catus [11]
  Average consumed: 160 g
Felis catus [12]
  Average consumed: 157 g
Felis catus [13]
  Average consumed: 68 g
Felis catus [14]
  Average consumed: 95 g
Felis catus [15]
  Average consumed: 159 g
Felis catus [16]
  Average consumed: 219 g
Felis catus [17]
  Average consumed: 149 g
Felis catus [18]
  Average consumed: 108 g
Felis catus [19]
  Average consumed: 68 g
Felis catus [20]
  Average consumed: 125 g
Felis catus [21]
  Average consumed: 90 g
Felis catus [22]
  Average consumed: 147 g
Felis catus [23]
  Average consumed: 86 g
Felis catus [24]
  Average consumed: 62 g
